From ChEMBL document CHEMBL1152304, “Alteration of the bis-tetrahydrofuran core stereochemistries in asimicin can affect the cytotoxicity” (J Med Chem, 2008)

How the values were obtained:
[1] = test system: L1210; assay: Cytotoxicity against mouse L1210 cells at 0.3 ug by disk diffusion assay; format: functional
How it was run: (§1)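 15 µL of sample dried overnight on 6.5 mm filter disk. Disk placed near edge of 60 mm dish of cells plated in soft agar, incubated 7-10 days. Zone of inhibition measured from disk edge to start of normal-sized colony formation, disk diameter taken as 200 units. Overly toxic samples diluted 1:4 or 1:10 and retested.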

[2] = test system: MC-38; assay: Cytotoxicity against mouse Colon 38 cells at 30 ug by disk diffusion assay; format: functional; how it was run: as §1
[3] = Cytotoxicity against human CFU-GM cells at 0.3 ug by disk diffusion assay; format: functional; how it was run: as §1
[4] = test system: MC-38; assay: Cytotoxicity against mouse Colon 38 cells at 3 ug by disk diffusion assay; format: functional; how it was run: as §1
[5] = Cytotoxicity against human CFU-GM cells at 30 ug by disk diffusion assay; format: functional; how it was run: as §1
[6] = test system: HCT-116; assay: Cytotoxicity against human HCT116 cells at 30 ug by disk diffusion assay; format: functional; how it was run: as §1
[7] = test system: L1210; assay: Cytotoxicity against mouse L1210 cells at 30 ug by disk diffusion assay; format: functional; how it was run: as §1
[8] = test system: CCRF-CEM; assay: Cytotoxicity against human CEM cells at 30 ug by disk diffusion assay; format: functional; how it was run: as §1
[9] = Cytotoxicity against human CFU-GM cells at 3 ug by disk diffusion assay; format: functional; how it was run: as §1
[10] = test system: L1210; assay: Cytotoxicity against mouse L1210 cells at 3 ug by disk diffusion assay; format: functional; how it was run: as §1
[11] = test system: MC-38; assay: Cytotoxicity against mouse Colon 38 cells at 0.3 ug by disk diffusion assay; format: functional; how it was run: as §1
[12] = Cytotoxicity against human H125M cells at 30 ug by disk diffusion assay; format: functional; how it was run: as §1
[13] = Cytotoxicity against human H125M cells at 15 ug by disk diffusion assay; format: functional; how it was run: as §1
[14] = test system: L1210; assay: Cytotoxicity against mouse L1210 cells at 15 ug by disk diffusion assay; format: functional; how it was run: as §1
[15] = Inhibition of bovine heart mitochondrial complex1 activity; set-up: species or system Bos taurus
How it was run: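 Bovine heart submitochondrial particles, 15 µg/mL, in 0.25 M sucrose, 1 mM MgCl2, 50 mM phosphate pH 7.5. Inhibitor added at various concentrations and equilibrated 5 min. Reaction started with 150 µM NADH and followed spectrophotometrically at 340 nm. IC50 derived.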

[16] = test system: L1210; assay: Cytotoxicity against mouse L1210 cells at 3.75 ug by disk diffusion assay; format: functional; how it was run: as §1
[17] = test system: CCRF-CEM; assay: Cytotoxicity against human CEM cells at 15 ug by disk diffusion assay; format: functional; how it was run: as §1
[18] = test system: L1210; assay: Cytotoxicity against mouse L1210 cells at 60 ug by disk diffusion assay; format: functional; how it was run: as §1
[19] = test system: MC-38; assay: Cytotoxicity against mouse Colon 38 cells at 15 ug by disk diffusion assay; format: functional; how it was run: as §1
[20] = test system: HCT-116; assay: Cytotoxicity against human HCT116 cells; format: functional, cell-based
[21] = test system: MC-38; assay: Cytotoxicity against mouse Colon 38 cells at 3.75 ug by disk diffusion assay; format: functional; how it was run: as §1
[22] = test system: L1210; assay: Cytotoxicity against mouse L1210 cells at 0.94 ug by disk diffusion assay; format: functional; how it was run: as §1
[23] = test system: MC-38; assay: Cytotoxicity against mouse Colon 38 cells at 0.94 ug by disk diffusion assay; format: functional; how it was run: as §1
[24] = test system: MC-38; assay: Cytotoxicity against mouse Colon 38 cells at 60 ug by disk diffusion assay; format: functional; how it was run: as §1
[25] = test system: HCT-116; assay: Cytotoxicity against human HCT116 cells at 15 ug by disk diffusion assay; format: functional; how it was run: as §1
[26] = Cytotoxicity against human CFU-GM cells at 60 ug by disk diffusion assay; format: functional; how it was run: as §1
[27] = Cytotoxicity against human CFU-GM cells at 3.75 ug by disk diffusion assay; format: functional; how it was run: as §1
[28] = Cytotoxicity against human CFU-GM cells at 0.94 ug by disk diffusion assay; format: functional; how it was run: as §1
[29] = Cytotoxicity against human H125M cells at 60 ug by disk diffusion assay; format: functional; how it was run: as §1
[30] = Cytotoxicity against human CFU-GM cells at 15 ug by disk diffusion assay; format: functional; how it was run: as §1

Row | Compound | inhibition zone (IZ) [13] [Zone units] | inhibition zone (IZ) [14] [Zone units] | IC50 [15] [nM] | inhibition zone (IZ) [16] [Zone units] | inhibition zone (IZ) [17] [Zone units] | inhibition zone (IZ) [18] [Zone units] | inhibition zone (IZ) [19] [Zone units] | IC50 [20] [nM] | inhibition zone (IZ) [21] [Zone units] | inhibition zone (IZ) [22] [Zone units] | inhibition zone (IZ) [23] [Zone units] | inhibition zone (IZ) [24] [Zone units] | inhibition zone (IZ) [25] [Zone units] | inhibition zone (IZ) [26] [Zone units] | inhibition zone (IZ) [27] [Zone units] | inhibition zone (IZ) [28] [Zone units] | inhibition zone (IZ) [30] [Zone units] | also measured
1 | C[C@H]1C=C(C[C@H](O)CCCCCCCCCC[C@@H](O)[C@H]2CC[C@H]([C@H]3CC[C@H]([C@H](O)CCCCCCCCCCO)O3)O2)C(=O)O1 | – | – | – | – | – | – | – | – | – | – | – | – | – | – | – | – | – | inhibition zone (IZ) [1]: 50 Zone units; inhibition zone (IZ) [2]: 800 Zone units; inhibition zone (IZ) [3]: 450 Zone units; inhibition zone (IZ) [4]: 600 Zone units; inhibition zone (IZ) [5]: 650 Zone units; inhibition zone (IZ) [6]: 600 Zone units; inhibition zone (IZ) [7]: 200 Zone units; inhibition zone (IZ) [8]: 150 Zone units; inhibition zone (IZ) [9]: 550 Zone units; inhibition zone (IZ) [10]: 100 Zone units; inhibition zone (IZ) [11]: 450 Zone units; inhibition zone (IZ) [12]: 500 Zone units
2 | CCCCCCCCCC[C@H](O)[C@H]1CC[C@H]([C@H]2CC[C@H]([C@@H](O)CCCCCCCCCC[C@@H](O)CC3=C[C@H](C)OC3=O)O2)O1 | 450 | 150 | 9 | 400 | 150 | 800 | 800 | 0.45 | 800 | 100 | 700 | 800 | 600 | – | – | – | – | –
3 | CCCCCCCCCC[C@@H](O)[C@@H]1CC[C@@H]([C@@H]2CC[C@@H]([C@H](O)CCCCCCCCCC(O)CC3=CC(C)OC3=O)O2)O1 (some centres undefined) [BULLATACIN] | – | 200 | 2.5 | 250 | 100 | 550 | 850 | 1.4 | 800 | 150 | 650 | 1000 | 650 | 700 | 450 | 450 | 550 | inhibition zone (IZ) [29]: 400 Zone units
4 | CCCCCCCCCC[C@@H](O)[C@H]1CC[C@@H]([C@H]2CC[C@H]([C@H](O)CCC[C@H](O)CCCCCCCC3=C[C@H](C)OC3=O)O2)O1 [TRILOBIN] | 350 | 200 | – | 200 | 100 | 850 | 800 | – | 800 | 100 | 600 | 950 | 450 | 550 | 500 | 400 | 350 | –
5 | CCCCCCCCCC[C@H](O)[C@H]1CC[C@@H]([C@@H]2CC[C@H]([C@H](O)CCCCCCCCCC[C@@H](O)CC3=C[C@H](C)OC3=O)O2)O1 [rolliniastatin-1] | 600 | 200 | 3 | 250 | 0 | 600 | 1000 | 0.22 | 800 | 100 | 700 | 900 | 600 | 750 | 400 | 400 | 350 | –
